Experimental findings from ChEMBL document CHEMBL4359867, “Design, synthesis and biological evaluation of novel 4-anilinoquinazoline derivatives as hypoxia-selective EGFR and VEGFR-2 dual inhibitors” (Eur J Med Chem, 2019) are described below.

The target of data set [1] is Epidermal growth factor receptor (Homo sapiens, UniProt P00533). Description: Inhibition of N-terminal GST-tagged human EGFR cytoplasmic domain (669 to 1210 residues) expressed in baculovirus expression system using FAM-22 peptide as substrate incubated for 10 mins followed by substrate addition by caliper method.
Chain of Epidermal growth factor receptor (P00533 whole entry, the tested form may be a part): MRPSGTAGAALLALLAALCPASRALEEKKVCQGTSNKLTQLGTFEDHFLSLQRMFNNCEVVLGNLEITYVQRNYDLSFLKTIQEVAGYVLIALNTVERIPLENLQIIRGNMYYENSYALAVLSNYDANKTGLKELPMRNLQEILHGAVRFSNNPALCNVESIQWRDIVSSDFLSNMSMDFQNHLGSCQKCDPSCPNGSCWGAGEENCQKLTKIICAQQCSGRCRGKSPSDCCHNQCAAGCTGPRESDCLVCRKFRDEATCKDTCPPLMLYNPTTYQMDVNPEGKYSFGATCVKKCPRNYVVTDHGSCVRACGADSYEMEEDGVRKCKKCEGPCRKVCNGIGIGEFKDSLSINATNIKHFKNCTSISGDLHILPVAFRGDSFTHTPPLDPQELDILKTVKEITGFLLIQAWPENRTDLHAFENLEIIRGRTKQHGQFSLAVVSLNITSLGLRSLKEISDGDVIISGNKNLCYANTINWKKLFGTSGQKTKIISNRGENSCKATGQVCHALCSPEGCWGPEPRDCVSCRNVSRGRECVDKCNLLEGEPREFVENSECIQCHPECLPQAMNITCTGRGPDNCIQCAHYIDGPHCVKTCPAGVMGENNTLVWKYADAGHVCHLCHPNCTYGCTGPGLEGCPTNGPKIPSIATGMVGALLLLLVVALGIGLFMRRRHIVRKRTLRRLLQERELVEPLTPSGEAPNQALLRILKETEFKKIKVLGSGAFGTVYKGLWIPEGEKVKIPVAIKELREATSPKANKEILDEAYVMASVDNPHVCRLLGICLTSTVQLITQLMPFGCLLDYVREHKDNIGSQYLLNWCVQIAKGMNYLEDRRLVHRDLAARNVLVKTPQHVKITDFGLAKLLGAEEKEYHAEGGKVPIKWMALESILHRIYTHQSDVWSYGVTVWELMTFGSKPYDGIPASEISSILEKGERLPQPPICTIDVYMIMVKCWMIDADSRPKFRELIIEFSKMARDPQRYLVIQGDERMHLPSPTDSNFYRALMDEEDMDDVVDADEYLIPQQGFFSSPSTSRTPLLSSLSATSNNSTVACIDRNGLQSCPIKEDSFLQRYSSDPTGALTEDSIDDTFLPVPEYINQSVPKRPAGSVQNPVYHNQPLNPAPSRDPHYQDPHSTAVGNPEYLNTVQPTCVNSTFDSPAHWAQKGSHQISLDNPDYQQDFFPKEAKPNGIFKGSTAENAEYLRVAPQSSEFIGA
Data set [2] concerns the target Vascular endothelial growth factor receptor 2 (Homo sapiens, UniProt P35968). Kind of data set: Inhibition of N-terminal GST-tagged human VEGFR2 cytoplasmic domain (790 to 1356 residues) expressed in baculovirus expression system using FAM-22 peptide as substrate incubated for 10 mins followed by substrate addition by caliper method. An outline of the steps:
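Compounds (DMSO stocks 40 μM–0.2 nM, ten levels) tested in duplicate. Enzyme preincubated with compound 10 min at room temperature, then FAM-P22 peptide/ATP added and incubated at 28 °C. Stopped with EDTA-containing buffer. IC50 obtained by four-parameter Hill fit; staurosporine as reference.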

In data set [3] the test system is A549. Description: Antiproliferative activity against human A549 cells assessed as inhibition of cell growth at 0.5 uM in hypoxia condition (200 uM CoCl2) and under irradiation at 8 Gy for 24 hrs and measured after 24 hrs by CCK8 assay (reference value: 64.135%). In kind it is functional.
In data set [4] the test system is A549. Kind of data set: Antiproliferative activity against human A549 cells assessed as inhibition of cell growth at 0.5 uM after 48 hrs under hypoxic condition (200 uM CoCl2) by CCk-8 assay relative to control (reference value: 59.94%). It is filed as functional. An outline of the steps:
(§1)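 RPMI-1640 with 10% fetal calf serum. Compounds dissolved in DMSO. Hypoxia produced chemically with cobalt(II) chloride; normoxic wells received no CoCl2. Viability read by CCK-8 (WST-8) at 450 nm, and inhibition ratio calculated against untreated control.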

Data set [5] in a line: Cytotoxicity against human A549 cells assessed as inhibition of cell growth at 0.5 uM after 48 hrs under normoxic condition by CCk-8 assay relative to control. In kind it is cell-based. An outline of the steps:
as §1

A short description of data set [6]: Cytotoxicity against human NCI-H446 cells assessed as inhibition of cell growth at 0.5 uM after 48 hrs under normoxic condition by CCk-8 assay relative to control. It is filed as cell-based. An outline of the steps: as §1
Data set [7] relates to NCI-H446. Kind of data set: Antiproliferative activity against human NCI-H446 cells assessed as hypoxic sensitive enhancement ratio in presence of CoCl2. It is filed as functional.
The test system of data set [8] is NCI-H446. Description: Antiproliferative activity against human NCI-H446 cells assessed as inhibition of cell growth at 0.5 uM after 48 hrs under hypoxic condition (200 uM CoCl2) by CCk-8 assay relative to control (reference value: 65.84%). In kind it is functional. An outline of the steps: as §1
For data set [9], the system named is NCI-H446. Description: Antiproliferative activity against human NCI-H446 cells assessed as inhibition of cell growth at 0.5 uM in hypoxia condition (200 uM CoCl2) and under irradiation at 8 Gy for 24 hrs and measured after 24 hrs by CCK8 assay (reference value: 68.77%). It is filed as functional. A general note: Formazan colour is commonly taken as a measure of viable cells.

Data set [10] deals with NCI-H446. Description: Antiproliferative activity against human NCI-H446 cells assessed as hypoxic sensitive enhancement ratio in presence of Cocl2 under irradiation. In kind it is functional.
Data set [11] has as its system A549. Description: Antiproliferative activity against human A549 cells assessed as hypoxic sensitive enhancement ratio in presence of Cocl2 under irradiation. In kind it is functional.
Data set [12] has as its system A549. Kind of data set: Antiproliferative activity against human A549 cells assessed as hypoxic sensitive enhancement ratio in presence of CoCl2. It is filed as functional.
Data set [13] has as its system A549. Description: Antitumour activity against human A549 cells xenografted in Balb/c mouse assessed as tumour growth inhibition at 5 mg/kg, po administered daily and measured at day 18 relative to control. It is filed as functional. The note with it: 432 h, read-out: TGI. An outline of the steps:
(§2)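 Male BALB/c-nu mice carrying sc flank A549 xenografts (1 × 10^7 cells). Dosing began 6–7 days post-inoculation, with oral 5, 15 or 50 mg/kg daily for 18 days and 3 mice per group. Tumours measured by caliper on days 4, 6, 8, 11, 13, 15 and 18. TGI derived from volume change from dosing start relative to untreated controls.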
(In general: A xenograft is tissue or cells of one species grown in another, often human tumour cells in immunodeficient mice.)

Data set [14] deals with A549. Description: Antitumour activity against human A549 cells xenografted in po dosed Balb/c mouse assessed as tumour growth inhibition administered daily for 18 days and […]. It is filed as functional, organism-based.
Data set [15] relates to A549. Description: Antitumour activity against human A549 cells xenografted in Balb/c mouse assessed as increase in tumour volume at 10 mg/kg, po administered daily and mesured after 7 days. In kind it is functional, organism-based. An outline of the steps: (§3)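 Male BALB/c-nu mice, 1 × 10^7 A549 cells implanted sc in the flank. Dosing began seven days after implantation: 10 mg/kg oral, daily for 17 days, 5 mice per group, with a vehicle control group. Tumour size measured daily by caliper, with body weight and clinical signs also recorded daily. TGI calculated from volume changes relative to starting volumes versus control.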

Data set [16] concerns A549. Kind of data set: Downregulation of VEGF expression in human A549 cells at 5 uM after 24 hrs under hypoxic condition by q-PCR analysis relative to control. In kind it is functional.
In data set [17] the test system is A549. Kind of data set: Antitumour activity against human A549 cells xenografted in Balb/c mouse assessed as tumour growth inhibition at 50 mg/kg, po administered daily and measured at day 18 relative to control. It is filed as functional. The note with it: 432 h, read-out: TGI. An outline of the steps:
as §2

Data set [18] is described as follows: Toxicity in Balb/c mouse xenografted with human A549 cells assessed as effect on weight loss at 10 mg/kg, po measured up to 17 days. In kind it is organism-based. To be noted: in vivo, 408 h. An outline of the steps:
as §3

The subject of data set [19] is A549. Description: Antitumour activity against human A549 cells xenografted in Balb/c mouse assessed as tumour growth inhibition at 10 mg/kg, po administered daily and mesured at day 17 relative to control. In kind it is functional. To be noted: 408 h, read-out: TGI. An outline of the steps: as §3
The test system of data set [20] is A549. Kind of data set: Antitumour activity against human A549 cells xenografted in Balb/c mouse assessed as tumour growth inhibition at 15 mg/kg, po administered daily and measured at day 18 relative to control. It is filed as functional. The note with it: 432 h, read-out: TGI. An outline of the steps: as §2
Data set [21] concerns A549. Kind of data set: Downregulation of VEGF expression in human A549 cells at 5 uM after 24 hrs under normoxic condition by q-PCR analysis relative to control. To be noted: a549, 24 h. In kind it is cell-based.

SMILES strings stand for the structures. Calls of active or inactive are those of the source. No cut-off for these calls is given here.

Chain of Vascular endothelial growth factor receptor 2 (P35968 whole entry, the tested form may be a part): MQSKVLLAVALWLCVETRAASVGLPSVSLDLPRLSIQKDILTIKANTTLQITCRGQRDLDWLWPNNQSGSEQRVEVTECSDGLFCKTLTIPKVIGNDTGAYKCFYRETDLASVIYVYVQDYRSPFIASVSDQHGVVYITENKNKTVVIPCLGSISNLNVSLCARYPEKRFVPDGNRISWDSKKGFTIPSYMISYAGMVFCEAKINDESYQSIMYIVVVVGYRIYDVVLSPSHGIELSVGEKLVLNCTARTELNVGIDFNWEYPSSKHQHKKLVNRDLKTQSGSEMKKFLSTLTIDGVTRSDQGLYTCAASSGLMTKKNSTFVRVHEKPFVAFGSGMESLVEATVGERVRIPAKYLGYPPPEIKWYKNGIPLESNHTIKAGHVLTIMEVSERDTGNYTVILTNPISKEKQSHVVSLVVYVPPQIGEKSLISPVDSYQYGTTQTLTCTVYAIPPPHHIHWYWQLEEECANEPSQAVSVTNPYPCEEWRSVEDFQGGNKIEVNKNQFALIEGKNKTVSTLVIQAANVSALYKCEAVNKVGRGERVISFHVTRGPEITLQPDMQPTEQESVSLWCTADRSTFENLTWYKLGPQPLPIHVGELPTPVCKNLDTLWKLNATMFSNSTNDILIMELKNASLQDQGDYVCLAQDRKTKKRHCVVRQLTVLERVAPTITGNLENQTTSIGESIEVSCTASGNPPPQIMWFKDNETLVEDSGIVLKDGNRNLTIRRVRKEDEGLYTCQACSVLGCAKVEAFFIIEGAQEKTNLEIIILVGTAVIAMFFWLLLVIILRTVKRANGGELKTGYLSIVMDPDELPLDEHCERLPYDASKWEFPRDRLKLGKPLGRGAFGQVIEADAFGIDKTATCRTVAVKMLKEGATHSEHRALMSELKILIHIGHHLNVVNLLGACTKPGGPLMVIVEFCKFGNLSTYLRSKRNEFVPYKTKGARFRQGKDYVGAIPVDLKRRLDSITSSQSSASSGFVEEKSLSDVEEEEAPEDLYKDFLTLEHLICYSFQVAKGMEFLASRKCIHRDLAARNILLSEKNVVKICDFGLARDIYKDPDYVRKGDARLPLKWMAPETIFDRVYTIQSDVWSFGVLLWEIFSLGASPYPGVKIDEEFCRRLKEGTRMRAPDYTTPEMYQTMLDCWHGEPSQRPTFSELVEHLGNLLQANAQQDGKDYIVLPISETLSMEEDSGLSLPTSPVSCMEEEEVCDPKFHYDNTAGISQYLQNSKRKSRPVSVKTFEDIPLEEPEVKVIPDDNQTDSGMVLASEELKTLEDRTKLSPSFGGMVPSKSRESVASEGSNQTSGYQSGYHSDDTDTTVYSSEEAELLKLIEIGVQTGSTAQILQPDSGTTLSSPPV

In the case of `COc1cc2c(Nc3ccc(F)c(F)c3)ncnc2cc1OCCOCCOCCNC(=O)Cn1cnc([N+](=O)[O-])n1`, the IC50 (in general, the concentration that gives 50% inhibition) in data set [1] was 20 nM; in [2], 1880 nM.

Take `COc1cc2c(Nc3ccc(F)c(F)c3)ncnc2cc1OCCOCCNC(=O)Cn1cnc([N+](=O)[O-])n1`: the IC50 was 3.7 nM in [1] and 1100 nM in data set [2].

Regarding `COc1cc2c(Nc3ccc(Br)cc3F)ncnc2cc1OCCOCCOCCNC(=O)Cn1cnc([N+](=O)[O-])n1`, the values for the IC50 in [1] and in [2] were 4.95 nM and 217 nM, respectively. Also, the “inhibition (INH)” value is 80.36% in data set [3], 74.36% in data set [4], 78.81% in data set [8] and 84.92% in data set [9]. Moreover, the values for the inhibition at 48 h, 0.5 µM in data set [5] and in data set [6] were 16% and 20.4%, respectively. Also, the Ratio in data set [7] was 1.08; in data set [10], 0.91; in data set [11], 0.9; in data set [12] it was 1.2.

Turning to `COc1cc2c(Nc3ccc(F)cc3Cl)ncnc2cc1OCCNC(=O)Cn1cnc([N+](=O)[O-])n1`, the IC50 is 48.1 nM in [1] and 517 nM in [2].

As for `COc1cc2c(Nc3ccc(Br)cc3F)ncnc2cc1OCCNC(=O)Cn1cnc([N+](=O)[O-])n1`, the IC50 in data set [1] was 43.6 nM; in data set [2], 86.8 nM. In addition, the inhibition (INH) was 80.3% in data set [3], 72.99% in [4], 76.34% in data set [8] and 79.03% in data set [9]. In addition, the inhibition (usually the share of the control response that was lost under treatment) at 48 h, 0.5 µM in data set [5] was determined as 14.9%; in data set [6], 16.8%. Moreover, the Ratio is given as 1.07 in data set [7], 0.85 in data set [10], 0.9 in [11] and 1.19 in data set [12].

In the case of `COc1cc2c(Nc3ccc(C)c(Br)c3)ncnc2cc1OCCOCCOCCNC(=O)Cn1cnc([N+](=O)[O-])n1`, the values for the IC50 in [1] and in data set [2] were 6.24 nM and 245 nM, respectively.

As to `COc1cc2c(Nc3ccc(Cl)c(Cl)c3F)ncnc2cc1OCCOCCNC(=O)Cn1cnc([N+](=O)[O-])n1`, the inhibition in vivo at 5 mg/kg in [13] worked out at 28.1%. The inhibition result in data set [14] is “Dose-dependent effect”. Further, in data set [15], the outcome was Active. Besides, the “inhibition (INH)” value in data set [3] was determined as 80.7%; in [4] it was 82.25%; in data set [8] it was 77.9%; in data set [9], 85%. Besides, the inhibition at 48 h, 0.5 µM in data set [5] is 13.8%; in data set [6], 20.5%. Also, the “fold change (FC)” value in data set [16] is reported as 0.0037; in data set [21], 0.1833. The compound further displayed an IC50 in [2] of 67.8 nM. In data set [17], the inhibition in vivo at 50 mg/kg turned out to be 76.3%. In data set [18], the Activity entry is listed as “Non-Toxic”. Also, the inhibition in vivo at 10 mg/kg in [19] was 49%. For the same compound, the inhibition in vivo at 15 mg/kg in data set [20] was 63.9%.

With `COc1cc2c(Nc3ccc(Br)cc3F)ncnc2cc1OCC1CCN(C(=O)Cn2cncc2[N+](=O)[O-])CC1`, the IC50 in data set [1] was 3.23 nM; in data set [2], 27.1 nM.

Take `COc1cc2c(Nc3ccc(C)c(Br)c3)ncnc2cc1OCCOCCNC(=O)Cn1cnc([N+](=O)[O-])n1`: the results for the IC50 in [1] and in data set [2] were 0.37 nM and 407 nM, respectively. For the same compound, the “inhibition (INH)” value amounted to 69.18% in [3], 65.39% in [4], 77.71% in [8] and 80.1% in data set [9]. The inhibition at 48 h, 0.5 µM stood at 5.48% in data set [5] and 18.6% in [6]. Also, the Ratio in data set [7] was found to be 1.08; in data set [10] it was 0.86; in data set [11], 0.8; in data set [12], 1.15.

On to `COc1cc2c(Nc3ccc(F)cc3Cl)ncnc2cc1OCCOCCNC(=O)Cn1cnc([N+](=O)[O-])n1`, for which the figures for the IC50 in [1] and in data set [2] were 20.8 nM and 4080 nM, respectively. The “inhibition (INH)” value in data set [3] came to 77.88%; in [4], 69.01%; in data set [8] it was 80.31%; in [9], 83.35%. In addition, the inhibition at 48 h, 0.5 µM stood at 10.3% in data set [5] and 13.9% in data set [6]. The Ratio in [7] was 1.14; in data set [10], 0.89; in [11] it was 0.89; in data set [12] it was 1.17.

On to `COc1cc2c(Nc3ccc(C)c(Br)c3)ncnc2cc1OCCNC(=O)Cn1cnc([N+](=O)[O-])n1`, for which the values for the IC50 in data set [1] and in data set [2] were 18.5 nM and 184 nM, respectively.

Take `COc1cc2c(Nc3ccc(F)cc3Cl)ncnc2cc1OCCOCCOCCNC(=O)Cn1cnc([N+](=O)[O-])n1`: the results for the IC50 in data set [1] and in data set [2] were 12.9 nM and 2870 nM, respectively.

For the compound `COc1cc2/c(=N/c3ccc(Br)cc3F)nc[nH]c2cc1OCC1CCN(C)CC1` [VANDETANIB], the result in [15] was Active. Also, the “inhibition (INH)” value came out at 81.44% in data set [3], 67.26% in data set [4], 77.67% in [8] and 82.02% in data set [9]. Besides, in data set [19], the inhibition in vivo at 10 mg/kg is 62.1%.

Regarding `COc1cc2c(Nc3ccc(F)cc3)ncnc2cc1OCCOCCNC(=O)Cn1cnc([N+](=O)[O-])n1`, the IC50 is 16.4 nM in [1] and 864 nM in data set [2]. Further, the “inhibition (INH)” value amounted to 76.94% in [3], 72.53% in data set [4], 78.7% in data set [8] and 80.58% in [9]. For the same compound, the inhibition at 48 h, 0.5 µM worked out at 8.43% in data set [5] and 11.1% in data set [6]. Further, the Ratio in [7] is on record as 1.13; in data set [10] it was 0.86; in data set [11], 0.86; in [12], 1.25.

For `COc1cc2c(Nc3cccc(F)c3)ncnc2cc1OCCOCCNC(=O)Cn1cnc([N+](=O)[O-])n1`, the IC50 in data set [1] was 3.11 nM; in data set [2], 1200 nM.
